Series [1] can be described thus: Antiproliferative activity against mouse B16F10 cells after 72 hrs by neutral red staining based assay. The series is classed as functional, cell-based. As to conditions: B16-F10, 72 h. The method in brief: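 Murine B16F10 (ATCC) in DMEM with pyruvate, 10% FBS, 2% glutamine, 1% pen-strep, 37 °C, 5% CO2. 20 000 cells/well dosed 24 h later (1% DMSO final). After 72 h, PBS rinse, neutral red 40 μg/mL for 3 h at 37 °C, destain with acetic acid/EtOH/H2O 1:50:49 for 30 min at RT, A540. IC50 over 10 ng/mL–10 μg/mL, separate duplicates.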

Series [2] in a line: Antiproliferative activity against mouse B16F10 cells at 1 to 10 uM after 72 hrs by neutral red staining based assay relative to control. The series is classed as functional, B16-F10. The essentials:
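B16F10 cells in supplemented DMEM at 37 °C, 5% CO2, 20 000/well, treated 24 h after plating with 1% DMSO final. After 72 h exposure, neutral red uptake (40 μg/mL, 3 h, 37 °C), acid-ethanol destain, absorbance 540 nm. Inhibition = [1 − (OD540 treated/OD540 control)] × 100 from triplicate experiments.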

Series [3] in a line: Cytotoxicity against human KB cells assessed as inhibition of cell proliferation at 10 uM after 72 hrs by cell titer 96 aqueous one solution based assay. The class given is functional. The method in brief:
(§1)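 KB cells in D-MEM with 10% FCS and antibiotics/fungizone under 5% CO2. 600 cells/well treated 24 h after seeding, 1% DMSO final, against DMSO controls. After 72 h, CellTiter 96 AQueous One for 3 h at 37 °C, absorbance 490 nm. Inhibition = [1 − (OD490 treated/OD490 control)] × 100, triplicate; mean ± SE.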

Series [4] is described as follows: Antiproliferative activity against human HL60 cells after 72 hrs by cell titer 96 aqueous one solution based assay. The series is classed as functional. To be noted: HL-60, 72 h.
Series [5] is described as follows: Antiproliferative activity against human KB cells after 72 hrs by cell titer 96 aqueous one solution based assay. The class given is functional. The essentials: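 KB cells (NCI origin) in D-MEM with 10% fetal calf serum, penicillin, streptomycin and fungizone under 5% CO2. 600 cells/well, dosed 24 h after plating from DMSO stocks (1% DMSO final; DMSO-only controls). 72 h exposure, then CellTiter 96 AQueous One for 3 h at 37 °C, A490. IC50 (50% inhibition) from 5 nM–100 μM in separate duplicate experiments.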

The nature of series [6]: Cytotoxicity against human KB cells assessed as inhibition of cell proliferation at 1 uM after 72 hrs by cell titer 96 aqueous one solution based assay. The series is classed as functional. The method in brief:
as §1

The nature of series [7]: Antiproliferative activity against human HCT116 cells after 72 hrs by cell titer 96 aqueous one solution based assay. The series is classed as functional. As to conditions: HCT-116, 72 h.
Series [8] can be described thus: Antiproliferative activity against human MDA435 cells at 1 to 10 uM after 72 hrs by cell titer 96 aqueous one solution based assay relative to control. The class given is functional, MDA-MB-435.
A short description of series [9]: Antiproliferative activity against human HL60 cells at 1 to 10 uM after 72 hrs by cell titer 96 aqueous one solution based assay relative to control. The class given is functional, HL-60.
Series [10] in a line: Antiproliferative activity against human MDA435 cells after 72 hrs by cell titer 96 aqueous one solution based assay. As to conditions: MDA-MB-435, 72 h. The class given is functional.
A short description of series [11]: Antiproliferative activity against human HCT116 cells at 1 to 10 uM after 72 hrs by cell titer 96 aqueous one solution based assay relative to control. The series is classed as functional, HCT-116.
A short description of series [12]: Antiproliferative activity against human MRC5 cells at 1 to 10 uM after 72 hrs by cell titer 96 aqueous one solution based assay relative to control. As to conditions: mrc5, 72 h.
Series [13] in a line: Antiproliferative activity against human MRC5 cells after 72 hrs by cell titer 96 aqueous one solution based assay. To be noted: MRC5, 72 h.

The structures appear in SMILES notation.

By IC50 is commonly meant the concentration at which inhibition is half-maximal. A low value points to greater potency in that assay. What is called inhibition is the share of the control response that was lost under treatment.

`CC[C@H]1C=CCC[C@@]2(C[C@@H]3CC[C@@H]4[C@H](C(=O)OCCCCCCCCCCCCCCCCC(=O)N(CCCN)CC(O)CCN)[C@]5(CCC[C@@H](C)O5)NC(=[N+]34)N2)O1` (stereo not given in full): the IC50 was 200 nM in series [1]; 10 to 30 nM in series [4]; 5 to 20 nM in [5]; 20 to 50 nM in [7]; 40 to 70 nM in series [10]. The Activity in [2], in series [8], in series [9] and in [11] was 100% each time. The inhibition at 10 µM in [3] was determined as 100%. For the same molecule, in series [6], the inhibition at 1 µM is 96%.

`CCCCCCC[C@@H]1N=C(N)N2CCCC2=C1C(=O)O`: the inhibition at 10 µM in series [3] came to 96%. For the same molecule, the IC50 in series [4] was 3800 to 7100 nM; in series [5], 6700 to 7700 nM; in [7], 9900 nM; in series [10], 9300 to 11000 nM. The inhibition at 1 µM in series [6] amounted to 61%. Also, the Activity in series [8], in series [9] and in [11] was 100% in each case.

Turning to `CC[C@H]1C=CCC[C@@]2(C[C@@H]3CC[C@@H]4C[C@]5(CCC[C@@H](C)O5)NC(=[N+]43)N2)O1`, in series [3], the inhibition at 10 µM came to 84%. Moreover, the inhibition at 1 µM in series [6] worked out at 0%.

For `CCCCCCCCCc1nc(N)[n+]2c(c1C(=O)OCCCCNC(=N)N)CCC2`, in series [3], the inhibition at 10 µM was 98%. In addition, the Activity in series [12], in [9] and in series [11] was 100% in each case. Besides, the IC50 in series [4] is 3600 to 5400 nM; in series [5], 100 nM; in [13] it was 3400 to 3900 nM; in [7], 3400 to 3500 nM. In addition, the inhibition at 1 µM in [6] amounted to 89%.

Take `CC[C@H]1C=CCC[C@@]2(C[C@@H]3CC[C@@H]4[C@H](C(=O)OCCCCCCCCCCCCCCCCCC(=O)N(CCCN)CCCC(N)=O)[C@]5(CCC[C@@H](C)O5)NC(=[N+]34)N2)O1`: the IC50 was in the range of 800 to 850 nM in [1] and 50 to 70 nM in series [5]. The Activity in series [2] was 100%. Further, the inhibition at 10 µM in [3] came to 100%. In addition, in series [6], the inhibition at 1 µM amounted to 100%.

As to `CC[C@H]1C=CCC[C@@]2(C[C@@H]3CC[C@@H]4[C@H](C(=O)OCCCCCCCCCCCCCCC(=O)N(CCCN)CC(O)CCN)[C@]5(CCC[C@@H](C)O5)NC(=[N+]34)N2)O1` (stereo not given in full), in series [3], the inhibition at 10 µM amounted to 100%. Moreover, the Activity in [12], in series [9] and in series [11] was 100% in each case. Moreover, the IC50 in series [4] was 5000 to 5400 nM; in series [5] it was 300 nM; in series [13] it was 3200 to 3400 nM; in [7], 3100 to 3400 nM. The inhibition at 1 µM in series [6] was 89%.

For the molecule `CC[C@H]1C=CCC[C@@]2(C[C@@H]3CC[C@@H]4[C@H](C(=O)OCCCCCCCCCCCCCCCC(=O)O)[C@]5(CCC[C@@H](C)O5)NC(=[N+]34)N2)O1`, the inhibition at 10 µM in series [3] came out at 97%. The IC50 in series [5] lay in the range of 500 to 600 nM. In series [6], the inhibition at 1 µM is 85%.

Take `CCCCCCCCCc1cc2[n+](c(N)n1)CCC2`: the inhibition at 10 µM in series [3] stood at 99%. Moreover, the Activity in series [12], in series [8], in [9] and in series [11] was 100% in each case. The IC50 in [4] is 1300 nM; in series [5] it was 200 to 400 nM; in series [13], 550 to 600 nM; in series [7] it was 740 to 840 nM; in series [10], 320 to 860 nM. In addition, the inhibition at 1 µM in series [6] stood at 82%.

For `CC[C@H]1C=CCC[C@@]2(C[C@@H]3CC[C@@H]4[C@H](C(=O)OCCCCCCCCCCCCCCCC(=O)O)[C@]5(CCCCO5)NC(=[N+]34)N2)O1`, the inhibition at 10 µM in series [3] was 95%. This molecule also showed an IC50 in series [5] of 500 to 600 nM. For the same molecule, the inhibition at 1 µM in [6] is 80%.

For `CCCCCCCCC[C@@H]1N=C(N)N2CCCC2=C1C(=O)OCCCCNC(=N)N`, in series [3], the inhibition at 10 µM came to 100%. Also, 30 nM corresponded to half-maximal inhibition in series [5] (IC50). Also, the inhibition at 1 µM in [6] is 97%.

With `CCCCCCCC[C@@H]1N=C(N)N2CCCC2=C1C(=O)OCCCCNC(=N)N`, in series [3], the inhibition at 10 µM came out at 100%. For the same molecule, the Activity in series [12], in series [9] and in [11] was 100% throughout. Besides, the IC50 was 8000 to 9100 nM in series [4], 300 nM in series [5], 3600 to 4100 nM in [13] and 3400 to 4200 nM in series [7]. The inhibition at 1 µM in [6] was determined as 86%.

`CCCCCCCCC[C@@H]1N=C(N)N2CCCC2=C1C(=O)O`: the inhibition at 10 µM in series [3] stood at 72%. Also, the inhibition at 1 µM in series [6] came to 0%.

As for `CCCCCCC[C@@H]1N=C(N)N2CCCC2=C1C(=O)OCCCCNC(=N)N`, the inhibition at 10 µM in [3] stood at 100%. This molecule also returned an IC50 in series [5] of 100 to 200 nM. For the same molecule, the inhibition at 1 µM in series [6] was found to be 80%.

As to `CC[C@H]1C=CCC[C@@]2(C[C@@H]3CC[C@@H]4[C@H](C(=O)OCCCCCCCCCCCCCCCC(=O)N(CCCN)CC(O)CCN)[C@]5(CCC[C@@H](C)O5)NC(=[N+]34)N2)O1` (stereo not given in full), the IC50 in [1] is 200 nM; in series [4], 4 to 6 nM; in series [5], 5 nM; in series [7], 7 nM; in [10], 9 to 15 nM. In addition, the Activity in [2], in series [8], in [9] and in [11] was 100% throughout. In addition, the inhibition at 10 µM in series [3] came out at 99%. Also, in [6], the inhibition at 1 µM amounted to 100%.

(Values after ChEMBL document CHEMBL3867427, “Cytotoxic Guanidine Alkaloids from a French Polynesian Monanchora n. sp. Sponge” (J Nat Prod, 2016).)
